Measurements from ChEMBL document CHEMBL1138656, “Design, synthesis, and evaluation of sugar amino acid based inhibitors of protein prenyl transferases PFT and PGGT-1” (J Med Chem, 2004).

Key:
[1] = molecular target: Protein farnesyltransferase (Homo sapiens, UniProt P49354+P49356); assay: Inhibition of [3H]FPP incorporation by Protein Farnesyltransferase; format: protein-complex assay
How it was run: (§1)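 Cell-free prenyltransferase assay measuring inhibition of enzyme-catalysed incorporation of tritiated prenyl donor: [3H]FPP for PFT, the corresponding tritiated geranylgeranyl donor for PGGT-1. The buffer was Tris, pH 7.4, with dithiothreitol, which removes the cysteine S-tert-butyl group. Each determination used five compound concentrations. The IC50 came from a fitted concentration–inhibition curve and is the mean of three determinations.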

[2] = molecular target: Geranylgeranyl transferase type I (Homo sapiens, UniProt P49354+P53609); assay: Inhibition of [3H]GGPP incorporation by Protein Geranylgeranyl transferase type I; format: protein-complex assay; how it was run: as §1

| SMILES | IC50 [1] [µM] | IC50 [2] [µM] |
| --- | --- | --- |
| C=C(N[C@@H](CCSC)C(=O)O)[C@H]1O[C@H](CNC(=O)[C@@H](N)CSSC(C)(C)C)CC[C@@H]1OCc1ccccc1 | ~1000 | 311 |
| C[S+]([O-])CC[C@H](NC(=O)[C@H]1O[C@@H](CNC(=O)[C@@H](N)CSSC(C)(C)C)CC[C@@H]1OCc1ccccc1)C(=O)O (some centres undefined) | 2.2 | > 1000 |
| CSCC[C@H](NC(=O)[C@H]1O[C@H](CNC(=O)[C@@H](N)CSSC(C)(C)C)CC[C@@H]1OCc1ccccc1)C(=O)O | 42 | 48 |
| C=C(N[C@@H](CC(C)C)C(=O)O)[C@H]1O[C@@H](CNC(=O)[C@@H](N)CSSC(C)(C)C)CCC1O (some centres undefined) | > 1000 | 261 |
| CC(C)C[C@H](NC(=O)[C@H]1O[C@H](CNC(=O)[C@@H](N)CSSC(C)(C)C)CC[C@@H]1OCc1ccccc1)C(=O)O | 321 | 206 |
| CC(C)C[C@H](NC(=O)[C@H]1O[C@@H](CNC(=O)[C@@H](N)CSSC(C)(C)C)CC[C@@H]1OCc1ccccc1)C(=O)O | 57 | 14 |
| CSCC[C@H](NC(=O)[C@H]1O[C@@H](CNC(=O)[C@@H](N)CSSC(C)(C)C)CC[C@@H]1OCc1ccccc1)C(=O)O | 0.25 | > 1000 |
| C=C(N[C@@H](CCSC)C(=O)O)[C@H]1O[C@@H](CNC(=O)[C@@H](N)CSSC(C)(C)C)CC[C@@H]1OCc1ccccc1 | > 1000 | 500 |
| C[S+]([O-])CC[C@H](NC(=O)[C@H]1O[C@H](CNC(=O)[C@@H](N)CSSC(C)(C)C)CC[C@@H]1OCc1ccccc1)C(=O)O (some centres undefined) | 91 | 521 |
| CC[C@H](C)[C@H](NC(=O)[C@@H](NC(=O)[C@@H](N)CS)C(C)C)C(=O)N[C@@H](CCSC)C(=O)O | 0.42 |  |
